21 molecules from ChEMBL document CHEMBL1914393, “Chemical scaffolds with structural similarities to siderophores of nonribosomal peptide-polyketide origin as novel antimicrobials against Mycobacterium tuberculosis and Yersinia pestis” (Bioorg Med Chem Lett, 2011) can be followed below.

SMILES strings stand for the structures. ≈ marks a conversion by molar mass, not a printed value. Calls of active or inactive are those of the source.

The subject of test [1] is Yersinia pestis. Nature of the test: Antimicrobial activity against Yersinia pestis KIM6-2082.1+ in PMHD medium after 26 hrs by spectrophotometric analysis. It counts as functional, organism-based.
For test [2], the system named is Mycobacterium tuberculosis. In words: Antimicrobial activity against Mycobacterium tuberculosis H37Rv in GASTD medium after 10 days by spectrophotometric analysis. The settings on record: 240 h. It counts as functional, organism-based. The essentials: (§1)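 Virulent H37Rv, twofold microdilution in iron-limiting GASTD or GASTD plus 100 μM FeCl3, started at OD600 0.001 from deferrated stocks. Compounds were added in DMSO (0.5% final) up to 500 μM or the solubility limit. Cultures sat stationary for 10 days at 37 °C, read at OD600. IC50 from sigmoidal fits to triplicates; MIC90 is the lowest concentration giving ≥90% inhibition versus DMSO controls. Ratios are +Fe/GASTD.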

In test [3] the test system is Mycobacterium tuberculosis. Nature of the test: Antimicrobial activity against Mycobacterium tuberculosis H37Rv in GASTD medium supplemented with 100 uM FeCl3 after 10 days by spectrophotometric analysis. It counts as functional, organism-based. The settings on record: 240 h. In outline: as §1
Test [4] concerns Yersinia pestis. Nature of the test: Antimicrobial activity against Yersinia pestis KIM6-2082.1+ in PMHD medium supplemented with 100 uM FeCl3 after 26 hrs by spectrophotometric analysis. The format is functional, organism-based.
In test [5] the test system is Yersinia pestis. Nature of the test: Ratio of IC50 for Yersinia pestis KIM6-2082.1+ in PMHD medium supplemented with 100 uM FeCl3 to IC50 for Yersinia pestis KIM6-2082.1+ in Fe-deficient PMHD medium. It counts as functional.
In test [6] the test system is Mycobacterium tuberculosis. In words: Ratio of IC50 for Mycobacterium tuberculosis H37Rv in GASTD medium supplemented with 100 uM FeCl3 to IC50 for Mycobacterium tuberculosis H37Rv in Fe-deficient GASTD medium. The format is functional. In outline:
as §1

The test system of test [7] is Mycobacterium tuberculosis. Nature of the test: Ratio of MIC90 for Mycobacterium tuberculosis H37Rv in GASTD medium supplemented with 100 uM FeCl3 to MIC90 for Mycobacterium tuberculosis H37Rv in Fe-deficient GASTD medium. It counts as functional. In outline:
as §1

Test [8] concerns Mycobacterium tuberculosis. In words: Bactericidal activity against Mycobacterium tuberculosis H37Rv in GASTD medium at 2 times MIC after 30 days by colony counting. The format is functional, organism-based. In outline: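 Duplicate GASTD cultures were treated and incubated as in the growth assay (37 °C, 10 days), then serial 10-fold dilutions were plated on Middlebrook 7H11. Colonies were counted after 30 days at 37 °C and reported as CFU/mL. Bactericidal was defined as >99% killing relative to inoculum.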

Take `O=C(NO)N/N=C/c1ccccc1O`: the IC50 was > 16 µM in the test with Yersinia pestis [1], > 16 µM in test [2], > 16 µM in test [3] and > 4 µM in the test on Yersinia pestis [4]. Also, the MIC90 was > 16 µM in the test on Yersinia pestis [1], > 16 µM in test [2], > 16 µM in test [3] and > 4 µM with Yersinia pestis [4].
Take `O=C(NO)N1N=C(c2ccccc2O)C[C@H]1c1ccccc1O`: the IC50 with Yersinia pestis [1] was 8 µM; in test [2], 54 µM; in test [3] it was > 32 µM; in the test with Yersinia pestis [4], > 31 µM. Further, the MIC90 in the test on Yersinia pestis [1] is > 31 µM; in test [2], > 63 µM; in test [3], > 31 µM; against Yersinia pestis [4] it was > 31 µM. Moreover, the “Ratio IC50” value with Yersinia pestis [5] is >4.
Regarding `CC(=O)N1N=C(c2ccccc2O)C[C@H]1c1ccccc1O`, the IC50 with Yersinia pestis [1] was > 31 µM; in test [2], > 31 µM; in test [3], > 16 µM; with Yersinia pestis [4] it was > 31 µM. Moreover, the MIC90 in the test on Yersinia pestis [1] is > 31 µM; in test [2], > 32 µM; in test [3] it was > 16 µM; in the test on Yersinia pestis [4] it was > 31 µM.
Consider `NC(=O)N1N=C(c2ccccc2O)C[C@H]1c1ccccc1O`, for which the IC50 in the test with Yersinia pestis [1] was > 250 µM; in test [2], 77 µM; in test [3], 64 µM; in the test on Yersinia pestis [4] it was > 250 µM. The MIC90 against Yersinia pestis [1] was > 250 µM; in test [2], 208 µM (≈ 61.8 µg/mL); in test [3], 104 µM (≈ 30.9 µg/mL); in the test with Yersinia pestis [4], > 250 µM. In addition, in test [6], the “Ratio IC50” value came to 1. Besides, the Ratio in test [7] came to 0.5. Further, the result in test [8] was Active.
For the molecule `CC(=O)N1N=C(c2ccccc2O)C[C@H]1c1ccc(O)cc1`, the IC50 was > 16 µM in the test with Yersinia pestis [1], > 8 µM in test [2], > 8 µM in test [3] and > 16 µM in the test on Yersinia pestis [4]. Besides, the MIC90 is > 16 µM against Yersinia pestis [1], > 8 µM in test [2], > 8 µM in test [3] and > 16 µM against Yersinia pestis [4].
Turning to `NC(=O)N1N=C(c2ccccc2O)C[C@H]1c1ccc(O)cc1`, the IC50 is > 31 µM in the test on Yersinia pestis [1], > 63 µM in test [2], > 32 µM in test [3] and > 31 µM with Yersinia pestis [4]. The MIC90 was > 31 µM in the test with Yersinia pestis [1], > 63 µM in test [2], > 63 µM in test [3] and > 31 µM against Yersinia pestis [4].
For `O=S(=O)(c1ccccc1)N1N=C(c2ccccc2O)C[C@H]1c1ccccc1O`, the IC50 was 8 µM with Yersinia pestis [1], > 63 µM in test [2], > 16 µM in test [3] and > 31 µM in the test on Yersinia pestis [4]. Also, the MIC90 against Yersinia pestis [1] was > 31 µM; in test [2] it was > 63 µM; in test [3], > 31 µM; against Yersinia pestis [4], > 31 µM. The “Ratio IC50” value with Yersinia pestis [5] is recorded as >4.
Consider `Cc1ccc(S(=O)(=O)N2N=C(c3ccccc3O)C[C@H]2c2ccccc2O)cc1`, for which the IC50 in the test with Yersinia pestis [1] was > 31 µM; in test [2], > 63 µM; in test [3], > 31 µM; in the test with Yersinia pestis [4], > 16 µM. For the same molecule, the MIC90 against Yersinia pestis [1] was > 31 µM; in test [2], > 63 µM; in test [3], > 31 µM; against Yersinia pestis [4], > 16 µM.
With `O=C(c1ccccc1)N1N=C(c2ccccc2O)C[C@H]1c1ccc(O)cc1`, the IC50 in the test with Yersinia pestis [1] was > 31 µM; in test [2], > 63 µM; in test [3], > 16 µM; in the test on Yersinia pestis [4], > 16 µM. Also, the MIC90 with Yersinia pestis [1] was > 31 µM; in test [2] it was > 63 µM; in test [3], > 63 µM; against Yersinia pestis [4], > 16 µM.
Take `O=C(c1ccncc1)N1N=C(c2ccccc2O)C[C@H]1c1ccc(O)cc1`: the IC50 in the test on Yersinia pestis [1] is > 8 µM; in test [2], > 8 µM; in test [3] it was > 4 µM; with Yersinia pestis [4], > 8 µM. Also, the MIC90 in the test with Yersinia pestis [1] was > 8 µM; in test [2], > 8 µM; in test [3] it was > 4 µM; against Yersinia pestis [4] it was > 8 µM.
As for `N=C(NO)N/N=C/c1ccc(O)cc1`, the IC50 with Yersinia pestis [1] is > 500 µM; in test [2], 43 µM; in test [3], 43 µM; with Yersinia pestis [4], > 500 µM. Moreover, the MIC90 was > 500 µM against Yersinia pestis [1], 222 µM (≈ 43.1 µg/mL) in test [2], 132 µM (≈ 25.6 µg/mL) in test [3] and > 500 µM in the test with Yersinia pestis [4]. The “Ratio IC50” value in test [6] is 1. Further, the Ratio in test [7] turned out to be 1. In test [8], the result was Active.
As for `N=C(N)N1N=C(c2ccccc2O)C[C@H]1c1ccc(O)cc1`, the IC50 is > 125 µM with Yersinia pestis [1], 31 µM in test [2], 26 µM in test [3] and > 63 µM in the test on Yersinia pestis [4]. Also, the MIC90 in the test on Yersinia pestis [1] was > 125 µM; in test [2], 125 µM (≈ 37 µg/mL); in test [3], 76 µM (≈ 22.5 µg/mL); in the test on Yersinia pestis [4] it was > 63 µM. Moreover, the “Ratio IC50” value in test [6] is 1. In addition, the Ratio in test [7] was 1. In test [8], the result was Active.
Regarding `O=C(NO)N/N=C/c1ccc(O)cc1`, the IC50 in the test with Yersinia pestis [1] was > 250 µM; in test [2], 97 µM; in test [3], 40 µM; with Yersinia pestis [4], > 250 µM. Further, the MIC90 against Yersinia pestis [1] was > 250 µM; in test [2] it was 146 µM (≈ 28.5 µg/mL); in test [3], 97 µM (≈ 18.9 µg/mL); against Yersinia pestis [4], > 250 µM. In test [6], the “Ratio IC50” value turned out to be 0.4. Further, in test [7], the Ratio is given as 1. In addition, the outcome in test [8] was Active.
Take `O=C(c1ccncc1)N1N=C(c2ccccc2O)C[C@H]1c1ccccc1O`: the half-inhibitory concentration (IC50) in the test on Yersinia pestis [1] is > 16 µM; in test [2] it was 8 µM; in test [3], 8 µM; in the test on Yersinia pestis [4] it was > 16 µM. In addition, the MIC90 in the test on Yersinia pestis [1] is > 16 µM; in test [2] it was 16 µM (≈ 5.75 µg/mL); in test [3], 16 µM (≈ 5.75 µg/mL); in the test with Yersinia pestis [4] it was > 16 µM. The “Ratio IC50” value in test [6] is 1. Also, the Ratio in test [7] was found to be 1. Moreover, in test [8], the result was Active.
Take `C/C(=N\NC(=O)NO)c1ccc(O)cc1`: the IC50 (in the test on Yersinia pestis [1]; in test [2]; in test [3]; in the test with Yersinia pestis [4]) was > 500 µM in each case. Also, the MIC90 (with Yersinia pestis [1]; in test [2]; in test [3]; in the test on Yersinia pestis [4]) was > 500 µM each time.
With `O=C(c1ccccc1)N1N=C(c2ccccc2O)C[C@H]1c1ccccc1O`, the half-inhibitory concentration (IC50) is > 31 µM in the test on Yersinia pestis [1], 84 µM in test [2], 98 µM in test [3] and > 63 µM with Yersinia pestis [4]. Moreover, the MIC90 with Yersinia pestis [1] is > 31 µM; in test [2] it was > 500 µM; in test [3] it was > 500 µM; with Yersinia pestis [4] it was > 63 µM. For the same molecule, the “Ratio IC50” value in test [6] was found to be 1.
In test [2], `NNC(=O)c1ccncc1` [ISONIAZID] gave an IC50 of 0.07 µM and an MIC90 of 0.2 µM (≈ 0.0274 µg/mL). In test [3], this molecule had an IC50 of 0.09 µM and an MIC90 of 0.2 µM (≈ 0.0274 µg/mL). For the same molecule, the “Ratio IC50” value in test [6] is on record as 1. Besides, the Ratio in test [7] is 1. Also, the outcome in test [8] was Active.
As to `C/C(=N\NC(=O)NO)c1ccccc1O`, the IC50 is > 4 µM with Yersinia pestis [1], > 8 µM in test [2], > 8 µM in test [3] and > 2 µM in the test with Yersinia pestis [4]. The MIC90 in the test with Yersinia pestis [1] is > 4 µM; in test [2], > 8 µM; in test [3] it was > 8 µM; against Yersinia pestis [4] it was > 2 µM.
Regarding `O=S(=O)(c1ccccc1)N1N=C(c2ccccc2O)C[C@H]1c1ccc(O)cc1`, the 50% inhibitory concentration (IC50) in the test with Yersinia pestis [1] was > 16 µM; in test [2], > 63 µM; in test [3], > 31 µM; in the test with Yersinia pestis [4], > 31 µM. The MIC90 was > 16 µM in the test on Yersinia pestis [1], > 63 µM in test [2], > 31 µM in test [3] and > 31 µM with Yersinia pestis [4].
For the molecule `Cc1ccc(S(=O)(=O)N2N=C(c3ccccc3O)C[C@H]2c2ccc(O)cc2)cc1`, the IC50 in the test with Yersinia pestis [1] was > 31 µM; in test [2], > 63 µM; in test [3], > 31 µM; in the test with Yersinia pestis [4] it was > 16 µM. In addition, the MIC90 in the test with Yersinia pestis [1] was > 31 µM; in test [2], > 63 µM; in test [3], > 31 µM; with Yersinia pestis [4], > 16 µM.
As for `NC(=S)N1N=C(c2ccccc2O)C[C@H]1c1ccccc1O`, the IC50 in the test on Yersinia pestis [1] is 181 µM; in test [2], 53 µM; in test [3], 50 µM; with Yersinia pestis [4], > 63 µM. For the same molecule, the MIC90 against Yersinia pestis [1] is > 250 µM; in test [2], 125 µM (≈ 39.2 µg/mL); in test [3] it was 125 µM (≈ 39.2 µg/mL); against Yersinia pestis [4], > 63 µM. In test [6], the “Ratio IC50” value was found to be 1. In addition, the Ratio in test [7] was 1. Also, in test [8], the result was Active.

One may read the IC50 as the concentration that inhibits the measured activity by half. Read a high IC50 as a need for much substance. One may read the MIC90 as the lowest concentration that inhibits either 90% of growth or 90% of the strains tested, depending on the study. A higher MIC90 goes with weaker potency.
